From publication PMC4089878 (Molecular cancer therapeutics, 2013)

Key:
K562 cells [1] = experiment: Cytotoxicity / viable cell count in K562 leukemic cells; format: cell-based, human
[2] = tested on: primary human cord blood CD34+ cells; experiment: Growth of normal cord blood CD34+ cells; format: cell-based; details: Supplementary figure 5
[3] = tested on: ID1 protein in K562 cells; experiment: Western blot of USP1 and ID1 protein levels in K562 cells; format: cell-based, human; details: for USP1 and ID1 protein levels: Western blot, 24 hrs (Pimozide 48 hrs)
K562 cells [4] = experiment: Apoptosis; format: cell-based, human; details: 24 hrs (Pimozide 48 hrs)
K562 xenograft = experiment: K562 mouse xenograft; format: in vivo, athymic nude mice; details: 15 mg/kg daily ip, nude mice
Method in brief: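 Athymic nude mice aged 6–8 weeks were injected subcutaneously in the flank with 5 × 10^6 K562 cells mixed 1:1 with matrigel. At […] tumor size, mice received 15 mg/kg daily ip in 2% DMSO + 0.3% tartaric acid, or vehicle alone (n=10 per group). Tumor volume was calculated as width² × length/2 and compared by […] t-test.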

[5] = tested on: MOLM14, OCI-AML3, U937 and SK-NO1; experiment: Cytotoxicity in AML cell lines; format: cell-based, human; details: 24 hrs
Ub-FANCD2 = experiment: Western blot of Ub-FANCD2, Ub-FANCI, Ub-PCNA levels; format: cell-based, human; details: supplementary figure 6
[6] = tested on: primary AML bone marrow and peripheral blood cells; experiment: Cytotoxicity in primary AML patient cells; format: cell-based, human; details: 48-72 hrs
Method in brief: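 Fresh bone marrow and peripheral blood were taken from AML patients, and mononuclear cells were harvested. These were cultured in triplicate with test compound or DMSO for 48–72 h, and viability was determined. Data come from 3 patient samples, shown as mean ± SEM.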

K562 cells [7] = experiment: Benzidine staining differentiation of K562 cells; format: cell-based, human; details: low dose, 5 days
U2OS-DRGFP cells = experiment: DR-GFP homologous recombination reporter; format: cell-based, human; details: 24 h treatment
Method in brief: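 U2OS-DRGFP cells carry a single chromosomally integrated copy of the HR substrate and were grown in DMEM with 10% FBS. DSBs were induced by I-SceI expression after plasmid transfection. After 24 h, cells were exposed to test compound for 24 h. The percentage of viable GFP-positive cells was measured by FACS and normalized to the solvent vehicle group.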

native USP1/UAF1 complex = experiment: HA-Ub-VS competition assay on native USP1 in cell extracts; format: cell-based, human; details: K562 cells treated 24 hrs (SJB2-043 1 μM); Ub-Aldehyde 5 μM added to extract
Method in brief: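 K562 cells were treated with test compound or DMSO for 24 h. Cell extracts were then incubated with 0.5 μM final HA-Ub-vinylsulfone for 45 min at 30 °C. As a control, an aliquot of untreated extract was pretreated with 5 μM ubiquitin-aldehyde before probe addition. Samples were immunoblotted with anti-HA and anti-USP1 antibodies.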

Sequence of native USP1/UAF1 complex (O94782 1-671 limits assumed): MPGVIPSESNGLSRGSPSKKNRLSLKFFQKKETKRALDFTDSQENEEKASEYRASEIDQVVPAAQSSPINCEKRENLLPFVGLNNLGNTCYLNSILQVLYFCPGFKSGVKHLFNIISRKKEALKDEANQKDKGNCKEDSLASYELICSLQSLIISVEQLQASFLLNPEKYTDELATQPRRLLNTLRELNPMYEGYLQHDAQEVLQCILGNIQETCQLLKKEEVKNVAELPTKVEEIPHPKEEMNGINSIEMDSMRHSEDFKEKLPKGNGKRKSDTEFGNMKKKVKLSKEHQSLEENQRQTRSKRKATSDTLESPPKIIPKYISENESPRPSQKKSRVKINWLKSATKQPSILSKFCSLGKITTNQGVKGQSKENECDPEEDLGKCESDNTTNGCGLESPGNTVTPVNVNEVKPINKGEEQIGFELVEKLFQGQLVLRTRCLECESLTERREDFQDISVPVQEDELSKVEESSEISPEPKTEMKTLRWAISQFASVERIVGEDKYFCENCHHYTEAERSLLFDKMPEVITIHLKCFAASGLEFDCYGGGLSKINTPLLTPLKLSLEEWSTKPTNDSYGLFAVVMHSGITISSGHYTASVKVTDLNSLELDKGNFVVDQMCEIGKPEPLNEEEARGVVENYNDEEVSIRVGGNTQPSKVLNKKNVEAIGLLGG
Sequence of native USP1/UAF1 complex (Q8TAF3 whole entry, further chain): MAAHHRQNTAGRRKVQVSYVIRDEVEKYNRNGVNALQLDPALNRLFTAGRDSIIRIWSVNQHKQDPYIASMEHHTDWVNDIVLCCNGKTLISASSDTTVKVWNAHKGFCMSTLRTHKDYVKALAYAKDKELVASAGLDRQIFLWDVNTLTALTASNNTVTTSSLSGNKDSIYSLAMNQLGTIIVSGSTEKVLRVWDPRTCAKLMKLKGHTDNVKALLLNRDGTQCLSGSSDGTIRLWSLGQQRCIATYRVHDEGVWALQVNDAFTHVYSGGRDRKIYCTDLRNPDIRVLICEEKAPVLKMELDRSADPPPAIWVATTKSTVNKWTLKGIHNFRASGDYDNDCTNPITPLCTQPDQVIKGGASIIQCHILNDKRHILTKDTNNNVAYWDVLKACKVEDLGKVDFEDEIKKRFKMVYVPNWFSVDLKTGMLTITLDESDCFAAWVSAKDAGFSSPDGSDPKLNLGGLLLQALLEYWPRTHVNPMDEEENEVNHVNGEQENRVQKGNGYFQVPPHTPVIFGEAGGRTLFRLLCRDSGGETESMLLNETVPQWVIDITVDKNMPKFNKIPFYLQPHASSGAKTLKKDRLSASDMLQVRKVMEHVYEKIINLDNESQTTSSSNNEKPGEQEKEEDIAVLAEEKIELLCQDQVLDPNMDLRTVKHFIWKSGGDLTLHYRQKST

Compound: O=c1[nH]c2ccccc2n1C1CCN(CCCC(c2ccc(F)cc2)c2ccc(F)cc2)CC1 [Pimozide, reference compound]
- K562 cell growth (K562 cells [1]; 48 hrs): dose-dependent inhibition of K562 cell growth
- effect on normal human cord blood CD34+ cells [2]: tolerated at high micromolar doses
- USP1 and ID1 protein levels [3]: promoted ID1 degradation
- apoptosis of K562 cells (K562 cells [4]): induction of apoptosis
- tumor growth in K562 xenograft (K562 xenograft): modest inhibition of tumor growth

Compound: O=C1c2ccccc2C(=O)c2oc(-c3ccccc3)nc21 [SJB2-043]
- cytotoxicity in AML cell lines [5]: dose-dependent cytotoxicity and concomitant ID1 degradation
- levels of Ub-FANCD2 / Ub-PCNA (Ub-FANCD2): increased the level of Ub-FANCD2
- EC50 (K562 cells [1]; read-out: EC50, decrease in the number of viable K562 cells, 24 hrs, ± 0.08 (95% Confidence Limits)): ~1070 nM
- effect on normal human cord blood CD34+ cells [2]: did result in growth inhibition
- cytotoxicity on primary AML bone marrow and peripheral blood cells [6]: dose-dependent cytotoxicity
- differentiation of K562 cells (K562 cells [7]): activated differentiation of K562 cells into hemoglobin-expressing erythroid cells
- USP1/ID1 degradation, time course ([3]; 2 μM, 18 hrs or 26 hrs): complete degradation of USP1/ID1
- USP1 and ID1 protein levels [3]: dose-dependent decrease in USP1 levels and a concomitant degradation of ID1 protein
- apoptosis of K562 cells (K562 cells [4]): induced apoptosis of K562 cells in a dose-dependent manner

Compound: O=C1c2ccccc2C(=O)c2oc(-c3cccnc3)nc21 [SJB3-019A]
- levels of Ub-FANCD2 / Ub-PCNA (Ub-FANCD2): increased the levels of Ub-FANCD2 and Ub-PCNA
- potency relative to SJB2-043 in cytoxicity in K562 cells (K562 cells [1]; K562 cells): 5 times
- gene conversion / HR activity (U2OS-DRGFP cells): decreased the HR activity
- potency relative to SJB2-043 in promoting ID1 degradation [3]: 5 times

Compound: Ub-aldehyde
- Ub-VS labeling of native USP1 (native USP1/UAF1 complex): complete loss of USP1-Ub-VS conjugates
